Values belong to the molecule of their own block, whether it stands above or below them. Activity calls are given as the source filed them. No cut-off for these calls is given here.
How the values were obtained:
MCF7 = experiment: Anticancer activity against human MCF-7 cells assessed as cell growth inhibition measured after 48 hrs by MTT assay; assay type: functional, cell-based; conditions: MCF7, 48 h
Outline: (§1)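 MTT test on ATCC lines grown in RPMI with 10% FBS and antibiotic/antimycotic at 37 °C in 5% CO₂. Cells were seeded at 4 x 10^3/well and treated for 48 h at 2.5, 5, 10 and 20 µM, from DMSO stocks diluted in medium. MTT (10 mg/mL stock) was then added for 3 h and absorbance read at 540 nm. IC50 derived; three independent experiments.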

HepG2 = experiment: Anticancer activity against human HepG2 cells assessed as cell growth inhibition measured after 48 hrs by MTT assay; assay type: functional, cell-based; conditions: HepG2, 48 h; outline: as §1
HEK293 = experiment: Cytotoxicity against human HEK293 cells assessed as cell growth inhibition measured after 48 hrs by MTT assay; assay type: cell-based; conditions: HEK293, 48 h; outline: as §1
MDA-MB-231 [1] = experiment: Anticancer activity against human MDA-MB-231 cells assessed as cell growth inhibition measured after 48 hrs by MTT assay; assay type: functional, cell-based; conditions: MDA-MB-231, 48 h; outline: as §1
B16-F10 = experiment: Anticancer activity against mouse B16-F10 cells assessed as cell growth inhibition measured after 48 hrs by MTT assay; assay type: functional, cell-based; conditions: B16-F10, 48 h; outline: as §1
MDA-MB-231 [2] = experiment: Induction of apoptosis in human MDA-MB-231 cells assessed as early apoptotic cells at 5 uM measured after 24 hrs by Annexin V-FITC/PI staining based flow cytometric analysis (reference value: 6.73 %); assay type: functional
MDA-MB-231 [3] = experiment: Induction of cell cycle arrest in human MDA-MB-231 cells assessed as accumulation at G2/M phase at 20 uM measured after 24 hrs by PI staining based flow cytometry (reference value: 4.31 %); assay type: functional
MDA-MB-231 [4] = experiment: Induction of cell cycle arrest in human MDA-MB-231 cells assessed as accumulation at G1/S phase at 5 uM measured after 24 hrs by PI staining based flow cytometry (reference value: 19.33 %); assay type: functional
MDA-MB-231 [5] = experiment: Induction of apoptosis in human MDA-MB-231 cells assessed as early apoptotic cells at 10 uM measured after 24 hrs by Annexin V-FITC/PI staining based flow cytometric analysis (reference value: 6.73 %); assay type: functional
MDA-MB-231 [6] = experiment: Induction of cell cycle arrest in human MDA-MB-231 cells assessed as accumulation at G0/G1 phase at 5 uM measured after 24 hrs by PI staining based flow cytometry (reference value: 76.36 %); assay type: functional
MDA-MB-231 [7] = experiment: Induction of membrane disintegrity in human MDA-MB-231 cells assessed as increase in LDH release at 2.5 to 20 uM incubated for 48 hrs by LDH leakage assay; assay type: functional, cell-based; conditions: dose 2.5-20 µM
Outline: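 Extracellular LDH kit assay. Cells were seeded at 4 x 10^3/well and treated 48 h at various concentrations. 20 µL of culture supernatant was assayed with absorbance at 450 nm. Results are expressed as % LDH leakage relative to untreated control cells; triplicate, mean ± SD.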

MDA-MB-231 [8] = experiment: Induction of cell cycle arrest in human MDA-MB-231 cells assessed as accumulation at G1/S phase at 10 uM measured after 24 hrs by PI staining based flow cytometry (reference value: 19.33 %); assay type: functional
MDA-MB-231 [9] = experiment: Induction of apoptosis in human MDA-MB-231 cells assessed as increase in caspase 2 activity at 5 to 20 uM pretreated for 48 hrs followed by VDVAD-pNA substrate addition for 2 hrs by colorimetric analysis; assay type: functional, cell-based; conditions: dose 5-20 µM, time 50.0 hrs
Outline: (§2)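 Colorimetric caspase kit. MDA-MB-231 cells were cultured 24 h, then treated at 0, 5, 10 and 20 µM for 48 h. Lysates were mixed with reaction buffer containing 10 mM DTT. pNA substrate was added at 4 mM final (VDVAD for caspase-2, DEVD for caspase-3, VEID for caspase-6) and incubated 2 h at 37 °C. Absorbance read at 405 nm; triplicate, mean ± SD.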

MDA-MB-231 [10] = experiment: Induction of apoptosis in human MDA-MB-231 cells assessed as late apoptotic cells at 20 uM measured after 24 hrs by Annexin V-FITC/PI staining based flow cytometric analysis; assay type: functional
MDA-MB-231 [11] = experiment: Induction of apoptosis in human MDA-MB-231 cells assessed as increase in caspase 3 activity at 5 to 20 uM pretreated for 48 hrs followed by DEVD-pNA substrate addition for 2 hrs by colorimetric analysis; assay type: functional, cell-based; conditions: dose 5-20 µM, time 50.0 hrs; outline: as §2
MDA-MB-231 [12] = experiment: Induction of apoptosis in human MDA-MB-231 cells assessed as increase in caspase 6 activity at 5 to 20 uM pretreated for 48 hrs followed by VEID-pNA substrate addition for 2 hrs by colorimetric analysis; assay type: functional, cell-based; conditions: dose 5-20 µM, time 50.0 hrs; outline: as §2
MDA-MB-231 [13] = experiment: Induction of cell cycle arrest in human MDA-MB-231 cells assessed as accumulation at sub G0 phase at 20 uM measured after 24 hrs by PI staining based flow cytometry (reference value: 1.33 %); assay type: functional
MDA-MB-231 [14] = experiment: Induction of cell cycle arrest in human MDA-MB-231 cells assessed as accumulation at sub G0 phase at 10 uM measured after 24 hrs by PI staining based flow cytometry (reference value: 1.33 %); assay type: functional
MDA-MB-231 [15] = experiment: Induction of cell cycle arrest in human MDA-MB-231 cells assessed as accumulation at G2/M phase at 5 uM measured after 24 hrs by PI staining based flow cytometry (reference value: 4.31 %); assay type: functional
MDA-MB-231 [16] = experiment: Induction of cell cycle arrest in human MDA-MB-231 cells assessed as accumulation at G1/S phase at 20 uM measured after 24 hrs by PI staining based flow cytometry (reference value: 19.33 %); assay type: functional
MDA-MB-231 [17] = experiment: Induction of cell cycle arrest in human MDA-MB-231 cells assessed as accumulation at G0/G1 phase at 20 uM measured after 24 hrs by PI staining based flow cytometry (reference value: 76.36 %); assay type: functional
MDA-MB-231 [18] = experiment: Induction of apoptosis in human MDA-MB-231 cells assessed as early apoptotic cells at 20 uM measured after 24 hrs by Annexin V-FITC/PI staining based flow cytometric analysis (reference value: 6.73 %); assay type: functional
MDA-MB-231 [19] = experiment: Induction of apoptosis in human MDA-MB-231 cells assessed as late apoptotic cells at 10 uM measured after 24 hrs by Annexin V-FITC/PI staining based flow cytometric analysis; assay type: functional
MDA-MB-231 [20] = experiment: Induction of cell cycle arrest in human MDA-MB-231 cells assessed as accumulation at G0/G1 phase at 10 uM measured after 24 hrs by PI staining based flow cytometry (reference value: 76.36 %); assay type: functional
MDA-MB-231 [21] = experiment: Induction of apoptosis in human MDA-MB-231 cells assessed as increase in caspase 8 activity at 5 to 20 uM pretreated for 48 hrs followed by IETD-pNA substrate addition for 2 hrs by colorimetric analysis; assay type: functional, cell-based; conditions: dose 5-20 µM, time 50.0 hrs
MDA-MB-231 [22] = experiment: Induction of cell cycle arrest in human MDA-MB-231 cells assessed as accumulation at sub G0 phase at 5 uM measured after 24 hrs by PI staining based flow cytometry (reference value: 1.33 %); assay type: functional
MDA-MB-231 [23] = experiment: Induction of apoptosis in human MDA-MB-231 cells assessed as late apoptotic cells at 5 uM measured after 24 hrs by Annexin V-FITC/PI staining based flow cytometric analysis; assay type: functional
MDA-MB-231 [24] = experiment: Induction of cell cycle arrest in human MDA-MB-231 cells assessed as accumulation at G2/M phase at 10 uM measured after 24 hrs by PI staining based flow cytometry (reference value: 4.31 %); assay type: functional
MDA-MB-231 [25] = experiment: Induction of apoptosis in human MDA-MB-231 cells assessed as increase in caspase 9 activity at 5 to 20 uM pretreated for 48 hrs followed by LEHD-pNA substrate addition for 2 hrs by colorimetric analysis; assay type: functional, cell-based; conditions: dose 5-20 µM, time 50.0 hrs

Structure (SMILES): O=Cc1cc(O)c2c(c1)C(=O)c1cccc(O)c1C2=O
IC50 (MCF7): 2.68 µM
IC50 (HepG2): 3.15 µM
IC50 (HEK293): 4.49 µM
IC50 (MDA-MB-231 [1]): 4.99 µM
IC50 (B16-F10): 2.9 µM

Structure (SMILES): CCOC(=O)c1c(-c2cc(O)c3c(c2)C(=O)c2cccc(O)c2C3=O)nn(-c2ccc(C#N)cc2)c1C(=O)OCC
IC50 (MCF7): 4.62 µM
IC50 (HepG2): 1.34 µM
IC50 (HEK293): 1.97 µM
IC50 (MDA-MB-231 [1]): 1.15 µM
IC50 (B16-F10): 3.46 µM

Structure (SMILES): O=C1c2cccc(O)c2C(=O)c2c(O)cc(CO)cc21 [ALOE-EMODIN]
IC50 (MCF7): 4.14 µM
IC50 (HepG2): 6.13 µM
IC50 (HEK293): 1 µM
IC50 (MDA-MB-231 [1]): 12.2 µM
IC50 (B16-F10): 3.12 µM

The next lines start with results.

IC50 (MCF7): 8.98 µM
IC50 (HepG2): 1.26 µM
IC50 (MDA-MB-231 [1]): 2.16 µM
IC50 (B16-F10): 8.15 µM
Structure (SMILES): CCOC(=O)c1c(-c2cc(O)c3c(c2)C(=O)c2cccc(O)c2C3=O)nn(-c2ccc(Br)cc2)c1C(=O)OCC
IC50 (HEK293): 9.07 µM

IC50 (MCF7): 2.68 µM
IC50 (HepG2): 3.99 µM
IC50 (MDA-MB-231 [1]): 1.66 µM
IC50 (B16-F10): 6.06 µM
Structure (SMILES): COC(=O)c1c(-c2cc(O)c3c(c2)C(=O)c2cccc(O)c2C3=O)nn(-c2ccc(C(C)C)cc2)c1C(=O)OC
Activity (MDA-MB-231 [2]): 20.55%
Activity (MDA-MB-231 [3]): 0%
Activity (MDA-MB-231 [4]): 22.19%
Activity (MDA-MB-231 [5]): 38.08%
Activity (MDA-MB-231 [6]): 77.2%
Activity (MDA-MB-231 [7]): Active
Activity (MDA-MB-231 [8]): 34.14%
Activity (MDA-MB-231 [9]): Active
Activity (MDA-MB-231 [10]): 50.45%
Activity (MDA-MB-231 [11]): Active
Activity (MDA-MB-231 [12]): Active
Activity (MDA-MB-231 [13]): 61.45%
Activity (MDA-MB-231 [14]): 10.87%
Activity (MDA-MB-231 [15]): 0.62%
Activity (MDA-MB-231 [16]): 25.8%
Activity (MDA-MB-231 [17]): 74.2%
IC50 (HEK293): 21.2 µM
Activity (MDA-MB-231 [18]): 35.34%
Activity (MDA-MB-231 [19]): 14.24%
Activity (MDA-MB-231 [20]): 65.81%
Activity (MDA-MB-231 [21]): Active
Activity (MDA-MB-231 [22]): 5.66%
Activity (MDA-MB-231 [23]): 17.43%
Activity (MDA-MB-231 [24]): 0.05%
Activity (MDA-MB-231 [25]): Active
